Experimental data: ChEMBL document CHEMBL1147862, “Studies on synthesis and pharmacological activities of 3,6-disubstituted-1,2,4-triazolo[3,4-b]-1,3,4-thiadiazoles and their dihydro analogues” (2007)

Assays:
Format in all cases: functional
[1] = test system: Aspergillus niger; test: Antifungal activity against Aspergillus niger at 10 ug/ml by paper disc method; conditions: read-out: IZ
[2] = test system: Staphylococcus aureus; test: Antibacterial activity against Staphylococcus aureus at 20 ug/ml by agar plate diffusion technique; conditions: read-out: IZ
[3] = test system: Staphylococcus aureus; test: Antibacterial activity against Staphylococcus aureus at 10 ug/ml by agar plate diffusion technique; conditions: read-out: IZ
[4] = test system: Aspergillus niger; test: Antifungal activity against Aspergillus niger at 30 ug/ml by paper disc method; conditions: read-out: IZ
[5] = test system: Candida albicans; test: Antifungal activity against Candida albicans at 30 ug/ml by paper disc method; conditions: read-out: IZ
[6] = test system: Bacillus subtilis; test: Antibacterial activity against Bacillus subtilis at 30 ug/ml by agar plate diffusion technique; conditions: read-out: IZ
[7] = test system: Pseudomonas aeruginosa; test: Antibacterial activity against Pseudomonas aeruginosa at 10 ug/ml by agar plate diffusion technique; conditions: read-out: IZ
[8] = test system: Aspergillus niger; test: Antifungal activity against Aspergillus niger at 20 ug/ml by paper disc method; conditions: read-out: IZ
[9] = test system: Escherichia coli; test: Antibacterial activity against Escherichia coli at 10 ug/ml by agar plate diffusion technique; conditions: read-out: IZ
[10] = test system: Escherichia coli; test: Antibacterial activity against Escherichia coli at 30 ug/ml by agar plate diffusion technique; conditions: read-out: IZ
[11] = test system: Candida albicans; test: Antifungal activity against Candida albicans at 20 ug/ml by paper disc method; conditions: read-out: IZ
[12] = test system: Bacillus subtilis; test: Antibacterial activity against Bacillus subtilis at 20 ug/ml by agar plate diffusion technique; conditions: read-out: IZ
[13] = test system: Pseudomonas aeruginosa; test: Antibacterial activity against Pseudomonas aeruginosa at 30 ug/ml by agar plate diffusion technique; conditions: read-out: IZ
[14] = test system: Escherichia coli; test: Antibacterial activity against Escherichia coli at 20 ug/ml by agar plate diffusion technique; conditions: read-out: IZ
[15] = test system: Bacillus subtilis; test: Antibacterial activity against Bacillus subtilis at 10 ug/ml by agar plate diffusion technique; conditions: read-out: IZ
[16] = test system: Candida albicans; test: Antifungal activity against Candida albicans at 10 ug/ml by paper disc method; conditions: read-out: IZ
[17] = test system: Staphylococcus aureus; test: Antibacterial activity against Staphylococcus aureus at 30 ug/ml by agar plate diffusion technique; conditions: read-out: IZ
[18] = test system: Pseudomonas aeruginosa; test: Antibacterial activity against Pseudomonas aeruginosa at 20 ug/ml by agar plate diffusion technique; conditions: read-out: IZ
[19] = test system: Rattus norvegicus; test: Antiinflammatory activity in Wistar Albino rat assessed as inhibition of carrageenan-induced paw oedema at 20 mg/kg after 3 hrs relative to control
In short: (§1)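 Wistar albino rats, 150–200 g, six per group, dosed orally with a 20 mg/kg suspension; control gets 0.1 ml 1% gum acacia. After 30 min, 0.1 ml 1% carrageenan in saline is injected subplantar into the right hind paw. Paw volume is read by plethysmograph at 0–4 h. Inhibition = 100(1 − Vtest/Vcontrol) on mean volume increase.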

[20] = test system: Rattus norvegicus; test: Antiinflammatory activity in Wistar Albino rat assessed as inhibition of carrageenan-induced paw oedema at 20 mg/kg after 1 hr relative to control; in short: as §1
[21] = test system: Rattus norvegicus; test: Antiinflammatory activity in Wistar Albino rat assessed as inhibition of carrageenan-induced paw oedema at 20 mg/kg after 4 hrs relative to control; in short: as §1
[22] = test system: Rattus norvegicus; test: Antiinflammatory activity in Wistar Albino rat assessed as inhibition of carrageenan-induced paw oedema at 20 mg/kg after 2 hrs relative to control; in short: as §1
[23] = test system: Mus musculus; test: Analgesic activity in Swiss mouse assessed as increase in reaction time at 20 mg/kg, po after 30 mins by Eddy's hot plate technique
In short: (§2)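 Swiss mice of either sex, 25–35 g, placed one at a time on a hot plate held at 55 °C. End point is paw licking or jumping, whichever comes first, with a 15 s cut-off to avoid paw injury. Reaction time is recorded and reported as percent increase in reaction time.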

[24] = test system: Mus musculus; test: Analgesic activity in Swiss mouse assessed as increase in reaction time at 20 mg/kg, po after 90 mins by Eddy's hot plate technique; in short: as §2
[25] = test system: Mus musculus; test: Analgesic activity in Swiss mouse assessed as increase in reaction time at 20 mg/kg, po after 60 mins by Eddy's hot plate technique; in short: as §2

Row | Structure (SMILES) | zone of inhibition at 10 µg/mL [1] | zone of inhibition at 20 µg/mL [2] | zone of inhibition at 10 µg/mL [3] | zone of inhibition at 30 µg/mL [4] | zone of inhibition at 30 µg/mL [5] | zone of inhibition at 30 µg/mL [6] | zone of inhibition at 10 µg/mL [7] | zone of inhibition at 20 µg/mL [8] | zone of inhibition at 10 µg/mL [9] | zone of inhibition at 30 µg/mL [10] | zone of inhibition at 20 µg/mL [11] | zone of inhibition at 20 µg/mL [12] | zone of inhibition at 30 µg/mL [13] | zone of inhibition at 20 µg/mL [14] | zone of inhibition at 10 µg/mL [15] | zone of inhibition at 10 µg/mL [16] | zone of inhibition at 30 µg/mL [17] | zone of inhibition at 20 µg/mL [18] | inhibition in vivo at 20 mg/kg [19] | inhibition in vivo at 20 mg/kg [20] | further results
1 | Cc1occc1-c1nnc(S)n1N | 3.27 mm | 8.16 mm | 5.46 mm | 13.5 mm | 12.4 mm | 11.2 mm | 6.12 mm | 6.94 mm | 6.74 mm | 12.8 mm | 6.82 mm | 8.94 mm | 12.8 mm | 9.16 mm | 5.8 mm | 3 mm | 11.3 mm | 9.16 mm | – | – | –
2 | COc1ccc(Cc2nnc(S)n2N)cc1OC | 2.67 mm | 7.14 mm | 4.72 mm | 10.7 mm | 11 mm | 9.83 mm | 5.06 mm | 4.92 mm | 4.86 mm | 10.1 mm | 5.14 mm | 7.26 mm | 8.24 mm | 7.58 mm | 5.06 mm | 2.76 mm | 9.52 mm | 6.76 mm | – | – | –
3 | Cc1occc1-c1nnc2n1NC(c1cccn1C)S2 (centres undefined) | 4.93 mm | 6.23 mm | 4.42 mm | 13.7 mm | 13.2 mm | 11.4 mm | 4.36 mm | 8.08 mm | 4.11 mm | 12.1 mm | 8.06 mm | 7.48 mm | 13.2 mm | 7.19 mm | 4.52 mm | 4.5 mm | 11.2 mm | 7.9 mm | 21.5% | 14.6% | inhibition in vivo at 20 mg/kg [21]: 22.4%; inhibition in vivo at 20 mg/kg [22]: 18.9%; Activity [23]: 7.55%; Activity [24]: 21.96%; Activity [25]: 16.8%
4 | COc1ccc(Cl)c(-c2nnc(S)n2N)c1 | 2.59 mm | 7.28 mm | 5.16 mm | 11 mm | 9.79 mm | 10.1 mm | 5.23 mm | 5.02 mm | 5.08 mm | 9.17 mm | 5.18 mm | 7.05 mm | 9.1 mm | 7.16 mm | 4.25 mm | 2.33 mm | 9.06 mm | 7.26 mm | – | – | –
5 | COc1ccc(Cl)c(-c2nnc3sc(-c4cc(-c5ccccc5)nc5ccccc45)nn23)c1 | 6.04 mm | 10.1 mm | 5.82 mm | 17.6 mm | 18.8 mm | 16.2 mm | 6.72 mm | 11.6 mm | 6.86 mm | 16.5 mm | 12.8 mm | 11.2 mm | 15.5 mm | 11.7 mm | 6.82 mm | 5.64 mm | 16.4 mm | 11.4 mm | 20.1% | 11.6% | inhibition in vivo at 20 mg/kg [21]: 24.5%; inhibition in vivo at 20 mg/kg [22]: 17.2%; Activity [23]: 5.34%; Activity [24]: 26.85%; Activity [25]: 15.68%
6 | COc1ccc(Cc2nnc3n2NC(c2cccn2C)S3)cc1OC (centres undefined) | 4.35 mm | 5.92 mm | 3.74 mm | 12.6 mm | 12.1 mm | 9.12 mm | 4.12 mm | 7.9 mm | 3.95 mm | 10.2 mm | 7.1 mm | 6.3 mm | 11.4 mm | 6.71 mm | 3.3 mm | 4.18 mm | 10.6 mm | 7.48 mm | 18.4% | 13.4% | inhibition in vivo at 20 mg/kg [21]: 19.9%; inhibition in vivo at 20 mg/kg [22]: 15.8%; Activity [23]: 5.62%; Activity [24]: 19.24%; Activity [25]: 10.24%
7 | NCC[C@H](O)C(=O)N[C@@H]1C[C@H](N)[C@@H](O[C@H]2O[C@H](CN)[C@@H](O)[C@H](O)[C@H]2O)[C@H](O)[C@H]1O[C@H]1O[C@H](CO)[C@@H](O)[C@H](N)[C@H]1O [AMIKACIN] | – | – | – | – | – | – | – | – | – | – | – | – | 23 mm | – | – | – | – | – | – | – | –
8 | O=C(N[C@H](CO)[C@H](O)c1ccc([N+](=O)[O-])cc1)C(Cl)Cl [CHLORAMPHENICOL] | – | – | – | – | – | 24.6 mm | – | – | – | 23.7 mm | – | – | 25.4 mm | – | – | – | 26.1 mm | – | – | – | –
9 | O=C([O-])Cc1ccccc1Nc1c(Cl)cccc1Cl.[Na+] [DICLOFENAC SODIUM] | – | – | – | – | – | – | – | – | – | – | – | – | – | – | – | – | – | – | – | – | Activity [23]: 32.23%; Activity [24]: 43.25%; Activity [25]: 38.15%
10 | COC1=CC(=O)C[C@@H](C)[C@]12Oc1c(Cl)c(OC)cc(OC)c1C2=O [GRISEOFULVIN] | – | – | – | 23.1 mm | 24.7 mm | – | – | – | – | – | – | – | – | – | – | – | – | – | – | – | –
11 | CCCCC1C(=O)N(c2ccccc2)N(c2ccccc2)C1=O [PHENYLBUTAZONE] | – | – | – | – | – | – | – | – | – | – | – | – | – | – | – | – | – | – | 40.8% | 21.2% | inhibition in vivo at 20 mg/kg [21]: 45.4%; inhibition in vivo at 20 mg/kg [22]: 33.6%
12 | CN[C@H](CC(C)C)C(=O)N[C@H]1C(=O)N[C@@H](CC(N)=O)C(=O)N[C@H]2C(=O)N[C@H]3C(=O)N[C@H](C(=O)N[C@H](C(=O)O)c4cc(O)cc(O)c4-c4cc3ccc4O)[C@H](O)c3ccc(c(Cl)c3)Oc3cc2cc(c3O[C@@H]2O[C@H](CO)[C@@H](O)[C@H](O)[C@H]2O[C@H]2C[C@](C)(N)[C@H](O)[C@H](C)O2)Oc2ccc(cc2Cl)[C@H]1O [VANCOMYCIN] | – | – | – | – | – | 23 mm | – | – | – | – | – | – | – | – | – | – | – | – | – | – | –
